An excerpt weighted towards active compounds, which were near 2.9% of everything screened.
5-HT1A blocker = antagonists of human 5-HT1a serotonin receptor | CHO 5-HT1a Ga15 NFAT-bla reporter, antagonist mode | inhibition, % at 10 µM | 62,000 tested, 0.68% active | AID 612;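 active = inhibition above the mean of all tested compounds plus 3 SD, cut at about 43% in these data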;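 also: receptor stimulated by 5-CT agonist at 100 nM near EC80; beta-lactamase reporter measured by ratiometric fluorescence of a cleavable substrate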
S1P3 ag = S1P3 (human) receptor agonism. Q99500. S1P3 NFAT-BLA reporter cells, FRET ratio; relative to 1 µM S1P, basal subtracted. activation, % at 4.5 µM. 60,000 tested, 0.1% active;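 active = activation above the screen-wide mean plus 3 SD, cut at about 4.5% in these data, passing the limit was not always enough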
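Assay system: CHO cells stably expressing human S1P3, Gα16 and NFAT-β-lactamase reporter. Timing: overnight plating, 4 h compound 37 °C, 2 h substrate RT. Signal: β-lactamase FRET emission ratio 460/535 nm. Measure: percent activation versus median 1 µM S1P response, basal-subtracted, per plate. Repeats: primary screen single test, confirmation screen in triplicate.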
HTR1E antagonist = antagonists of human 5-HT1E serotonin receptor. inhibition, % at 6 µM. CHO 5-HT1E Ga15 NFAT-bla reporter, FRET, antagonist. 65,000 tested, 0.99% active;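 active = inhibition above a set limit, the mean inhibition across every tested compound plus 3 SD, cut at about 29% in these data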;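 also: signal is the 460 over 535 nm emission ratio of beta-lactamase substrate; 0% = agonist plus DMSO wells and 100% = wells without agonist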
Target sequence (P28566 whole entry, looked up): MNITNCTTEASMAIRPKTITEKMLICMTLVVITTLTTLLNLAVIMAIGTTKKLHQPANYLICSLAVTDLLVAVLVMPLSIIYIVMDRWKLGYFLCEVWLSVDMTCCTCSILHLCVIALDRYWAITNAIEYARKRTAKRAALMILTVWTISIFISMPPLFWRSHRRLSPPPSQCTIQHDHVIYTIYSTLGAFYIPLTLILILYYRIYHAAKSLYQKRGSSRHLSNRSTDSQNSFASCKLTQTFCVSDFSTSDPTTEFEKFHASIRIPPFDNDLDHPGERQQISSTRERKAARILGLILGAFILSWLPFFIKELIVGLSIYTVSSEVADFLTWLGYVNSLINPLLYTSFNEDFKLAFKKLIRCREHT
S1P1 ag pot = agonists and agonism potentiators of human S1P1 receptor; AID 449; activation, % at 9.5 µM; 56,000 tested, 0.57% active; S1P1 CRE-bla cells, forskolin, beta-lactamase FRET, potentiator mode; S1P1 agonist co-added at EC20, 2 nM; 100% = saturating reference agonist, 0% = basal;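 active = activation above a cutoff set at the mean activation of all tested compounds plus 3 SD, cut at about 54% in these data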;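 also: forskolin at 4 µM as EC80 and the EC20 agonist is SEW2871; 100% = SEW2871 at its EC100 plus forskolin at EC80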
5HT1E ag = agonists of human 5-HT1E serotonin receptor; P28566; CHO 5-HT1E Ga15 NFAT-bla reporter, FRET; 0% DMSO wells, 100% control agonist wells; activation, % at 6 µM; 65,000 tested, 0.69% active;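 active = activation above a set limit, the screen-wide mean activation plus 3 SD, cut at about 8.5% in these data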;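 also: 100% = positive control agonist at 1 µM giving full maximal response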
HTR1A agonist = activates the human 5-HT1a serotonin receptor; CHO 5-HT1a Ga15 NFAT-bla reporter, FRET ratio; 0% basal, 100% maximal reference agonist; activation, % at 10 µM; 65,000 tested, 0.56% active; AID 567;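 active = activation above the screen-wide mean activation plus 3 SD, cut at about 19% in these data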;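 also: 0% = DMSO wells and 100% = 5-CT at EC100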
Numbers without * were called inactive; nt = not tested or not shown.

SMILES	5-HT1A blocker	S1P3 ag	HTR1E antagonist	S1P1 ag pot	5HT1E ag	HTR1A agonist
CCc1nn(C(C)C(=O)N2CCN(Cc3ccccc3)CC2)c(=O)c2cc3occc3n12 (stereo unspecified)	-4.9	-0.1	-9.5	11.8	16.1*	-0.2
CCc1ccc(NC(=O)c2cc(-c3ccco3)on2)cc1	8.9	-0.9	0.3	55.7*	-0.3	-3.5
CSc1nc(C)cc(SCCO)n1	-1.6	-0.9	-5.1	nt	0.6	-0.2
CCc1nnc(NC(=O)C2CCCN2S(=O)(=O)c2ccc(F)cc2)s1 (stereo unspecified)	-17.7	1.0	6.6	4.6	-0.4	-0.5
COCCCNC(=O)c1ccc(CS(=O)(=O)c2ccc(OC)cc2)o1	10.4	-1.1	30.9*	-9.3	-1.2	0.4
CC(C)(C)NC(=O)c1ccccc1-c1nc(-c2ccccc2Cl)no1	28.8	-0.4	-5.4	3.7	-0.9	-1.6
c1ccc(CNc2ncnc3nc[nH]c23)nc1	-1.8	-0.7	5.5	0.3	-0.2	-2.9
S=c1[nH]nc(C23CC4CC(CC(C4)C2)C3)n1Cc1ccco1	6.1	-0.5	15.1	0.7	0.1	-1.6
c1ccc(Cc2nc(-c3ccccn3)no2)cc1	-4.7	-1.2	3.3	-18.3	-0.6	1.3
COc1ccc2c(c1)CCc1c(C(=O)Nc3ccc(OC)c(OC)c3)noc1-2	-16.7	-1.1	-4.2	104.3*	-0.4	-1.2
COCC(=O)N(C)c1nnc(-c2cnc(C)cn2)s1	0.5	-0.6	0.9	-4.1	-1.1	-3.1
CC1CCN(c2nc3ccccc3nc2C(C#N)S(=O)(=O)c2ccccc2)CC1 (stereo unspecified)	2.9	nt	-5.8	nt	-0.1	0.0
N/C(=N\c1nc2c(c(=O)[nH]1)CCCC2)Nc1ccccc1	-4.8	-0.1	2.3	65.1*	0.7	-3.7
CCN(C1CCCCC1)S(=O)(=O)c1ccc(S(=O)(=O)NCc2ccncc2)cc1	-11.1	-1.5	-4.0	87.5*	0.3	-0.6
CCN(CC)c1nc2n(c(=O)n1)CCN2CC	-5.2	-0.4	-5.7	2.6	0.1	-0.2
COC(=O)c1ccc(NC(=O)C2CCCN(S(=O)(=O)c3cnc[nH]3)C2)cc1 (stereo unspecified)	0.4	-1.1	1.4	-29.1	0.8	-2.1
COc1ccc(CCNC(=O)c2ccncc2)cc1OC	6.6	-1.8	5.0	-9.8	-0.2	1.6
Cc1nnc(SCC(=O)N2CCC(c3noc4ccc(F)cc34)CC2)s1	24.3	-0.2	16.1	68.7*	0.7	-2.4
CCSCCOC(=O)C1=C(C)NC(=O)NC1c1ccc2c(c1)OCO2 (stereo unspecified)	-7.2	-0.6	21.3	-4.9	0.7	199.9*
COc1ccc2c(c1)c1nnc(SC)nc1n2C	4.1	0.8	12.9	-52.2	17.1*	1.6
Cn1c(CC(=O)Nc2ccccc2)nnc1SCCOc1ccccc1	5.7	0.1	6.0	12.9	-1.3	-0.6
CN1CCN(C(=O)c2ccccc2-c2ccccc2C(=O)O)CC1	2.9	-1.0	7.1	4.7	0.7	-4.3
O=C(NC1CCCCC1)C(c1ccc(F)cc1)N(Cc1ccco1)C(=O)Cn1nnc2ccccc21 (stereo unspecified)	38.0	-0.4	5.3	-14.9	-1.1	0.2
CCOc1cc2[nH]c(=O)n(CCCCC(=O)NCc3ccco3)c(=O)c2cc1OCC	-5.0	-0.2	1.5	-18.3	-0.5	-0.8
Cc1cc(C(C)(C)C)c(O)c(C)c1CC1=NCCN1	nt	-0.3	4.1	4.3	76.4*	81.0*
SMILES	5-HT1A blocker	S1P3 ag	HTR1E antagonist	S1P1 ag pot	5HT1E ag	HTR1A agonist
CCOC(=O)CSc1cc(C)nc(NC(C)=O)n1	4.7	-0.1	-6.4	-8.6	0.1	18.6
COc1ccccc1N1CCN(Cc2ccsc2)CC1	29.2	0.0	-0.1	-7.5	20.9*	40.3*
CC(C)N1CC=C2C(C#N)=C(N)C(C#N)(C#N)C(c3ccccc3)C2C1 (stereo unspecified)	nt	5.0	1.6	12.5	3.8	25.8*
CC(C)=CCC(C)(C)CNC(=O)NC1CCCCC1	nt	-2.2	99.1*	10.4	-1.1	-2.4
CCNc1ccc(C(=O)OCC)cc1NC(=O)c1cccc(N(C)C)c1	27.8	nt	44.5*	nt	-0.2	-4.3
COc1ccc(N2CCN(CCNC(=O)C3CCN(S(=O)(=O)c4cccs4)CC3)CC2)cc1	-3.8	-1.7	-3.5	10.7	-0.7	-0.3
COc1ccc(-c2nnc(SCC(=O)N(Cc3ccccc3)C(C)(C)C)o2)cc1OC	-7.2	-0.6	-1.0	8.3	0.0	-2.0
O=C(CN1C(=O)CCC1=O)Nc1nc(-c2ccc(Cl)s2)cs1	15.1	0.4	2.2	14.1	-0.2	-1.7
CCOC(=O)CC(/C(C)=N\O)c1ccccc1 (stereo unspecified)	16.7	-1.3	6.9	1.2	40.3*	-1.9
Cc1ccc(S(=O)(=O)N2CCN(S(=O)(=O)N3CCCCC3)CC2)cc1	-9.1	-0.4	-8.3	-1.1	0.4	3.7
Cc1cccc(N2C(N)=C(C#N)C(C#N)(C#N)C2c2ccccc2)c1 (stereo unspecified)	6.0	1.0	42.0*	-25.2	0.8	-0.6
O=C(c1c(Cl)nc2sccn12)N1CCN(c2cccc(Cl)c2)CC1	23.8	nt	41.9*	nt	-1.3	-3.3
COc1ccccc1C(=O)N1CCN(Cc2ccc3c(c2)OCO3)CC1	nt	-1.9	2.4	-6.0	8.8*	-2.1
Cc1ccccc1-n1c(SCc2ccccn2)nc2n[nH]c(C)c2c1=N	-93.3	-0.3	56.8*	-21.6	0.8	5.2
COc1ccccc1N1CCN(C(=O)CSc2ncccc2-c2nc3ccccc3[nH]2)CC1	14.4	nt	-1.9	nt	21.8*	5.1
c1ccc(CC2CCN(c3nnnn3-c3ccccc3)CC2)cc1	7.8	-1.0	32.4*	23.6	-0.8	-0.8
COC(=O)c1ccc(CSc2nc(C)nc3sc(C)c(C)c23)o1	50.1*	-0.3	33.3*	7.4	-0.7	-4.2
CC(C)C(OC(=O)c1cccs1)C(=O)NCc1ccco1 (stereo unspecified)	24.5	-1.5	12.0	-12.4	-0.7	-2.6
O=C(c1ccco1)N1CCN(C(=O)C2CCCN(S(=O)(=O)Cc3ccccc3)C2)CC1 (stereo unspecified)	11.2	nt	7.3	nt	-1.0	69.5*
O=C(CC1(O)C(=O)Nc2ccc(Br)cc21)c1ccc2c(c1)OCO2 (stereo unspecified)	-2.5	-0.2	4.7	-1.1	-0.6	-2.7
